Experimental findings from ChEMBL document CHEMBL4513216, “Probing the Open Global Health Chemical Diversity Library for Multistage-Active Starting Points for Next-Generation Antimalarials” (ACS Infect Dis, 2020) are described below.

The nature of the data set: Toxicity liver stage against HepG2, at 10uM. The class given is cell-based. The note with it: human, HepG2-A16-CD81EGFP cells; read-out: INHIBITION
More on the design: test concentration 10 uM, cell line HepG2-A16-CD81EGFP. The method, boiled down: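 Uninfected HepG2-A16-CD81EGFP cells, 3 × 10^3 per well, 1536-well, plated on prespotted compound at 10 μM final, parasite-free screening media added to match infected plates; puromycin 10 μM positive, DMSO 0.5% negative; run in parallel with 48 h PbLuc assay at 37 °C, 5% CO2; viability by CellTiter-Glo luminescence, normalized to controls.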
`OCCc1cc(CC2(NCc3ccncc3)COC2)no1`: the cytotoxicity at 10 µM was -3.56%.

Turning to `COc1cccc(CN2C[C@@H](F)[C@@H](OCc3nc4cnccc4[nH]3)C2)c1`, the cytotoxicity at 10 µM was -1.72%. As for `CCc1c(C)sc2c1c(N)nc(=O)n2CCN(C)C`, the figure is 3.85%; as for `Cc1nn(-c2ccc(C(=O)O)cc2)c2c1C(C(F)(F)F)SCC(=O)N2` (stereo not given), -1.24%; as for `O=C(NCCc1ccccc1)NCC(O)c1cccs1` (stereo not given), -11.9%.

As to `O=S(=O)(c1ccccc1)N1C[C@@H]2CCN[C@@H]2C1`, the cytotoxicity at 10 µM turned out to be 2.58%.

`CCc1nc(-c2noc3ccc(C(=O)N(C)CCOC)cc23)co1`: the cytotoxicity at 10 µM is -138%.

On to `COCC1c2nnn(CC3CC3)c2CCN1C(=O)CS(C)(=O)=O` (stereo not given), for which the cytotoxicity at 10 µM was -129%. Consider `O=C(NCc1ccccc1)N1CCC2(CC(=O)N(c3ccccc3)C2)C1` (stereo not given), for which the cytotoxicity at 10 µM was found to be 2.61%. The figure for `O=C(NCC1CCCO1)c1nc2c(s1)CCCN2CC1CC1` (stereo not given) is -0.843%; for `O=C1CC[C@H]2[C@H](CCN2C(=O)c2ccc[nH]2)N1CCN1CCOCC1` it is 3.3%; for `CCCc1cc(=O)[nH]c2nnc(SCC(=O)NCc3ccc(C)cc3)n12` it is -15.7%. The figure for `O=C(NCC(Cc1cccc(F)c1)N1CCCC1=O)c1cnccn1` (stereo not given) is -5.06%.

Turning to `CC(=O)N1CC[C@H]2OCC[C@@H](C(=O)N3CCCCO3)[C@@H]2C1`, the cytotoxicity at 10 µM is -5.1%. As for `O=C(NCC1CC1)C1CN(C(=O)c2ccncc2)CC12CCOCC2` (stereo not given), the figure is 0.381%. For the molecule `COc1c(C(=O)NCC2CCCO2)nnn1Cc1ccccc1` (stereo not given), the cytotoxicity at 10 µM was determined as 7.47%. The figure for `Cc1cccc(Nc2noc3c2CN(C(=O)c2ccn(C)n2)CC3)c1C` is -0.61%. `COc1ccccc1N1CC(NC(=O)Cn2cc(C(C)C)nn2)CC1=O` (stereo not given): the cytotoxicity at 10 µM is 11.5%.

In the case of `Nc1nc(N)c2c(n1)OC1(CCN(Cc3nccs3)C1)C2` (stereo not given), the cytotoxicity at 10 µM is 0.861%. As for `O=C(NCc1ccc2c(c1)OCO2)[C@H]1C=CCN1c1ncccn1`, the figure is -4.52%; as for `CN(C)c1ccc(CC2CCCN(c3cnccn3)C2)nn1` (stereo not given), 4.71%; as for `O=C(C1CCC1)N1CCCC(c2ccnc(Nc3cnccn3)n2)C1` (stereo not given), -22.7%.

Consider `O=C(c1cscn1)N1CCC(Cc2cnc3[nH]ccc3c2)C1` (stereo not given), for which the cytotoxicity at 10 µM is -26.5%. As for `NC(=O)CN(CC(N)=O)Cc1cccc(Oc2ccccc2)c1`, the figure is -5.05%; as for `CCn1cnnc1CNC(=O)NC(c1ccccc1)C1CCCC1` (stereo not given), 12%; as for `CN(C)C(=O)Cn1cnc2c(Br)cccc2c1=O`, -8.97%. Consider `CCc1cc(NC(=O)N2CCC(Oc3cccnc3)C2)n(C)n1` (stereo not given), for which the cytotoxicity at 10 µM amounted to 5.95%. As for `Cc1noc(C)c1NS(=O)(=O)c1cc(C(=O)O)cc(Cl)c1Cl`, the figure is 6.14%. The figure for `O=C(NCCN1CCOCC1)c1ccc(-c2ccccc2)[nH]c1=O` is 1.58%. Turning to `Cc1ccc(C(=O)NCCN2CCOCC2)c(=O)[nH]1`, the cytotoxicity at 10 µM is -8.44%.

Take `N#Cc1ccnc(N2CCN(CC(O)c3ccccc3Cl)CC2)c1` (stereo not given): the cytotoxicity at 10 µM was 1.7%. The figure for `Cc1nnc(C(C)NCC2(c3ccc(F)cc3)CCCCC2)o1` (stereo not given) is 2.39%; for `CC1(NC(=O)Cc2csc(NC(=O)c3ccccc3)n2)CCS(=O)(=O)C1` (stereo not given) it is 0.271%; for `O=C(NCCCN1CCOCC1)c1cc(-c2ccccc2)[nH]n1` it is -161%. As to `O=C(NCc1ccccc1F)NC1CCCN(c2ncccn2)C1` (stereo not given), the cytotoxicity at 10 µM worked out at 7.81%.

In the case of `O=C(NCc1nnc2n1CCC2)NCC1(c2cccc(F)c2)CC1`, the cytotoxicity at 10 µM was -6.03%. Regarding `CCOC(=O)c1nc(CN2CCN(C(C)C(=O)NC3CC3)CC2)cs1` (stereo not given), the cytotoxicity at 10 µM was -2.52%. On to `NC(=O)CCS(=O)(=O)Cc1ccc(OCC(F)(F)F)cc1`, for which the cytotoxicity at 10 µM is -4.16%. With `CCS(=O)(=O)CC(=O)NC1(c2ccc(Cl)c(Cl)c2)CC1`, the cytotoxicity at 10 µM is -2.6%.

For the molecule `O=C1NCCN1C1CCN(Cc2ccccn2)CC1`, the cytotoxicity at 10 µM stood at 4.08%. As for `Cc1cnn(CC2CCCN2Cc2coc(-c3ccccc3)n2)c1` (stereo not given), the figure is -5.26%; as for `CN(C)C(=O)NC1COC2(CCN(S(=O)(=O)c3ccccc3)CC2)C1` (stereo not given), -88.5%; as for `CC(=O)NCC(=O)N1CCN(Cc2cccnc2)c2ncccc2C1`, -114%. The figure for `CC1(c2ccccc2)CCC(=O)N(CC2(N3CCOCC3)CCCC2)C1` (stereo not given) is 8.8%; for `COCC1CCN(Cc2cc(O)c3c(C)ccc(C)c3n2)CC1` it is -6.09%; for `Clc1cccc2c3c([nH]c12)CCN(Cc1cc2n(n1)CCNC2)C3` it is -0.735%. On to `O=C(O)C1(n2ccc(-c3ccco3)n2)CCN(Cc2ccsc2)CC1`, for which the cytotoxicity at 10 µM is -129%. Turning to `CN1CCN(Cc2nnc(C3CCN(S(C)(=O)=O)CC3)n2C)CC1`, the cytotoxicity at 10 µM was 4.67%. With `Cn1cc(C(=O)N2CC[C@H](N3CCOCC3)[C@H](CCCO)C2)cn1`, the cytotoxicity at 10 µM is -158%. The figure for `Cc1cc(C2CCC2)nc(N2CCC3(CCCN(C)C3=O)C2)n1` (stereo not given) is -6.62%; for `Cc1nonc1C(=O)N1CC[C@@]2(O)CCN(C3CCCCC3)C[C@H]2C1` it is -132%. The figure for `Cc1ccc(C(N)=O)c(N2C[C@H]3OC(=O)N(C4CCCC4)[C@H]3C2)n1` is 5.54%. `O=C(N1CCCC1)N1CCCC(c2nccn2Cc2ccncc2)C1` (stereo not given): the cytotoxicity at 10 µM came to 8.2%.

`Cc1ccc(C2(C(=O)N3CCC(n4cc(C(C)O)nn4)CC3)CC2)cc1` (stereo not given): the cytotoxicity at 10 µM was -2.26%. Take `COC(=O)c1ccc(OC)c(CN2CCN(CC(C)C)C(=O)C2C)c1` (stereo not given): the cytotoxicity at 10 µM was -20.3%. Turning to `Cc1onc(N)c1S(=O)(=O)N1CCCCC1C` (stereo not given), the cytotoxicity at 10 µM amounted to 12.4%.

Take `CNc1ncccc1C(=O)N1CCc2c(nc(N)[nH]c2=O)C1`: the cytotoxicity at 10 µM amounted to 3.61%. As for `Cn1ncc2c(N3CCN(CCO)CC3)nc(C3CCCC3)nc21`, the figure is -4.07%; as for `O=C(O)[C@@H]1CN(CCOCCO)C[C@H]1c1ccccc1`, -2.33%; as for `COCCCC1CCCN(C(=O)CCc2cc(O)no2)C1` (stereo not given), 8.41%.

Take `COc1c(C2CCCN2C(=O)c2cnc(C)cn2)c(C)nn1C` (stereo not given): the cytotoxicity at 10 µM was 2.58%. The figure for `CC(=O)N(C)c1nc(CN2CCCC2Cn2nc(C)cc2C)cs1` (stereo not given) is -10.3%; for `Cc1nc(NC(=O)CCc2c(C)nc3cc(O)nn3c2C)sc1C` it is -13.5%. As for `COCCN1CCC(NCc2cc(F)ccc2F)C1` (stereo not given), the figure is -21.9%. On to `COc1ccccc1CC(=O)NS(=O)(=O)c1ccc(NC(C)=O)cc1`, for which the cytotoxicity at 10 µM is -2.18%. The figure for `CCCC(=O)NC(C(=O)OC)c1cc(F)ccc1F` (stereo not given) is 8.55%. Turning to `COc1cc(CCC(=O)NC2CCN(C)CC2)ccc1OCC(F)(F)F`, the cytotoxicity at 10 µM is -8.82%. In the case of `Cc1ccc(C2=CCN(C(=O)C3CCN(C)C(=O)C3)CC2)cc1` (stereo not given), the cytotoxicity at 10 µM is -12.1%. As for `CN1CCCN(C(=O)NCc2cc(Br)cs2)CC1`, the figure is -16.7%. The figure for `Cn1cc(C2CCCN2CCc2nc3ccccc3c(=O)[nH]2)cn1` (stereo not given) is -12.9%; for `Cc1cc(C)c(CNC(=O)N2CCCC2c2ccccn2)c(=O)[nH]1` (stereo not given) it is 1.17%; for `CC(=O)N1CCN(C(=O)CN2CCCC2Cn2nc(C)cc2C)CC1` (stereo not given) it is -12.2%. As for `O=C(NCCNc1ncccn1)N1CCN(c2nccs2)CC1`, the figure is -13.8%; as for `CC(O)(CN1CCN(CCO)CC1)c1cccc(C(F)(F)F)c1` (stereo not given), -17.5%; as for `Cn1ccnc1CN1CCCC1Cn1cccn1` (stereo not given), -13.8%. In the case of `Cc1cnn(CC2CCCN2C(=O)CCc2ccncc2)c1` (stereo not given), the cytotoxicity at 10 µM was -10.6%. Take `N#Cc1ccsc1C(=O)N1CCCN(Cc2cscn2)CC1`: the cytotoxicity at 10 µM amounted to 3.48%. As for `Cc1noc2ncc(C(=O)NCC3CCOC3)cc12` (stereo not given), the figure is -1.47%; as for `Cn1ccnc1CN1CCN(CC(O)c2cccc(F)c2)CC1` (stereo not given), 1.59%; as for `Cc1cccc(CC(=O)N2CCN(c3nccn3C)CC2)c1`, 8.68%.

Consider `COCCN1CC2(CCN(C(=O)c3ccno3)CC2)c2ccccc21`, for which the cytotoxicity at 10 µM was 0.729%. Consider `CCS(=O)(=O)N1C[C@@H](Oc2ccccn2)[C@H]2OCCC[C@H]21`, for which the cytotoxicity at 10 µM is 5.08%. As for `CCS(=O)(=O)N1CCCC2(CCCN2Cc2cccc(Cl)c2)C1` (stereo not given), the figure is -143%. Turning to `Cc1nc(COC[C@]23COC[C@H]2CN(Cc2ccoc2)C3)cs1`, the cytotoxicity at 10 µM is -19.2%. As for `Cn1cnc2c(N3CCCC3)nc(C3CCN(CC4CC4)CC3)cc21`, the figure is -5.26%; as for `Cc1ccc(CN2C[C@@H](OCc3csc(C)n3)[C@H]3COC[C@H]32)s1`, -5.21%. For `Cc1noc(C)c1CN1C[C@@H](OCc2ccccn2)[C@H]2OCCC[C@H]21`, the cytotoxicity at 10 µM was -3.14%.

`O[C@@H]1CCN(CC2CC2)[C@H]1Cc1ccccc1`: the cytotoxicity at 10 µM was found to be 3.57%. As for `c1cnc(NC[C@H]2OC[C@@H]3CCN(Cc4nccs4)C[C@@H]32)nc1`, the cytotoxicity at 10 µM was -3.38%. In the case of `FC(F)(F)c1cccc(-c2c[nH]c(C3CCCN3)n2)c1` (stereo not given), the cytotoxicity at 10 µM is -3.25%. Consider `O=C(NCc1cn2c(n1)CN(Cc1cccc(F)c1)CC2)C1CCC1`, for which the cytotoxicity at 10 µM stood at 8.79%. Consider `CCc1ccc(CN2Cc3nccn3CC(Cn3cncn3)C2)o1` (stereo not given), for which the cytotoxicity at 10 µM was -137%.

Turning to `CO[C@H]1CN(C(=O)c2cccnc2)[C@@H]2CCCO[C@H]12`, the cytotoxicity at 10 µM amounted to 5%. The figure for `CN(Cc1ccco1)C[C@H]1OC[C@@H]2CCN(Cc3ccccn3)C[C@@H]21` is -3.22%. Turning to `COCCN1C(=O)CCC12CCC(NC(=O)c1cnccn1)CC2` (stereo not given), the cytotoxicity at 10 µM is -6.19%.
